Source: PubChem (Sanford-Burnham Center for Chemical Genomics)
Diaph inh CS – counter-screen for diaphorase-based assays: diaphorase inhibitors and chemical oxidizers. AID 1217. diaphorase resazurin-to-resorufin fluorescence, NADH, 16 min; bacterial (C. kluyveri) enzyme, not human. hit rate 0.69% among 190,000. inhibition, % at 20 µM;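 active = primary screen inhibition at 20 µM above a set limit, cut at about 50% in these data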;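 also: plate controls were DMSO with full reaction for no effect and wells lacking NADH for full effect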
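System: Diaphorase enzyme from Clostridium kluyveri | Amount: Enzyme working solution with 0.14 U/mL diaphorase | Benchmarks: No-NADH positive control and DMSO neutral control | Signal: Fluorescence of resorufin formed from resazurin, Ex 544/Em 590 nm | Schedule: 16-min room-temperature incubation before reading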
PfGluPho inh – PfG6PD (Plasmodium falciparum) enzyme inhibition. hit rate 0.78% among 350,000. inhibition, % at 20 µM. PfGluPho enzyme, NADPH resazurin-diaphorase fluorescence;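 active = inhibition reaching at least a set limit at 20 µM in the primary screen, cut at about 59% in these data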;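 also: 0% = DMSO wells with substrate and 100% = DMSO wells lacking glucose-6-phosphate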
Diaphorase act – diaphorase activation or chemical reduction counter-screen; activation factor at 20 µM; Diaphorase/resazurin coupled assay, resorufin fluorescence, 16 min; stronger effect = higher value; 1 = vehicle wells, 0 = NADH-free wells; hit rate 0.005% among 190,000; AID 1229;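 active = diaphorase activity raised at least twofold by the compound at 20 µM; inactive = activation factor below 2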
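Material: Clostridium kluyveri diaphorase, purified enzyme; Quantity: enzyme 0.07 U/mL final; Medium: HEPES pH 7.4 buffer with MgCl2 and Tween 20; Dosing: single compound dose of 20 µM, 1% DMSO final; Schedule: 16 min reaction at room temperature; Measured by: red resorufin fluorescence at 544/590 nm excitation/emission.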
G6PDH counter – inhibits Leuconostoc G6PDH, flagging false hits in G6PDH-based assays; inhibition, % at 5 µM; Purified L. mesenteroides G6PDH, diaphorase/resazurin coupled fluorescence, 45 min; hit rate 0.12% among 200,000; AID 1020; in the data active = inhibition above about 50%
HKDC1 inhibitor – HKDC1 (human) hexokinase inhibition; Q2TB90; recombinant HKDC1, G6PDH/diaphorase resazurin coupled fluorescence; inhibition, % at 20 µM; hit rate 0.16% among 340,000;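 active = inhibition above about 35% when tested at 20 µM, limit read from the data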;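 also: plate controls were DMSO wells with enzyme for no effect and DMSO wells lacking enzyme for full effect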
Target sequence (Q2TB90 whole entry, looked up): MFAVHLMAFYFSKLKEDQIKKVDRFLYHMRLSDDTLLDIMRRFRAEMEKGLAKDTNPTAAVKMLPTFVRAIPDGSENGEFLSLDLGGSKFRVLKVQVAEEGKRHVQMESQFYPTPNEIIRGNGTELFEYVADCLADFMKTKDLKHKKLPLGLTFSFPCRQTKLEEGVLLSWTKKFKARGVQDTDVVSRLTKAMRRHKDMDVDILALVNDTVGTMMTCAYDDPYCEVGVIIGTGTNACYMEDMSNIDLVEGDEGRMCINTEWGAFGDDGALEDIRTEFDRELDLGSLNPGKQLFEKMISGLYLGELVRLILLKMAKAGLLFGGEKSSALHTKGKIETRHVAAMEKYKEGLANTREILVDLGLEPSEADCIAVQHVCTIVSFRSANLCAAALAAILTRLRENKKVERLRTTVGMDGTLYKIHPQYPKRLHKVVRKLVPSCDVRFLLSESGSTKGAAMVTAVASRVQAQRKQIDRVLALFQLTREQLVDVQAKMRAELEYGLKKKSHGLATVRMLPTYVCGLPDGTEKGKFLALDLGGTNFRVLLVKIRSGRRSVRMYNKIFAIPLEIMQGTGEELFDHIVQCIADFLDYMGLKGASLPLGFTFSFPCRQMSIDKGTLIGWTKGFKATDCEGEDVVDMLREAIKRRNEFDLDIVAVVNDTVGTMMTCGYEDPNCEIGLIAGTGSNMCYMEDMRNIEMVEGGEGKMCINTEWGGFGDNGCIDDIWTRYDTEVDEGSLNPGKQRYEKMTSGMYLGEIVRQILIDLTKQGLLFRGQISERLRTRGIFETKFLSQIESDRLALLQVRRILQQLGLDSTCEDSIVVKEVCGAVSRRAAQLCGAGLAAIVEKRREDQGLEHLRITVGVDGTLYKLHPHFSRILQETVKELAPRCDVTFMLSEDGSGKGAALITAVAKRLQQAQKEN
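Test system: recombinant HKDC1 (HK5) hexokinase enzyme, produced in-house / Doses: 20 µM test compound, 1% DMSO / Timing: 90 min, room temperature / Detection: G6PDH/diaphorase-coupled fluorescence, 1 mM NADP, 100 µM resazurin, 525/613 nm / Control set: DMSO wells with and without enzyme mix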
HKDC1 act conf2 – HKDC1 (human) activation, single-dose confirmed | recombinant HKDC1, G6PDH/diaphorase resazurin fluorescence; stronger effect = lower value | inhibition, % at 20 µM | hit rate 14% among 740 | shares compounds with HKDC1 inhibitor | AID 504708;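 active = inhibition at or below a set negative limit, negative inhibition meaning the enzyme was activated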
PfGluPho conf – confirmation of Plasmodium falciparum G6PD inhibitors | shares compounds with PfGluPho inh | recombinant PfGluPho, NADPH-diaphorase-resazurin fluorescence | inhibition, % at 20 µM | hit rate 34% among 2,400;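 active = inhibition of at least 50% at 20 µM in any single replicate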;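 also: 0% = DMSO with substrate and 100% = DMSO lacking glucose-6-phosphate substrate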
Diaphorase 10uM – inhibits diaphorase or oxidizes, flagging false PfG6PD hits; hit rate 39% among 820; inhibition, % at 20 µM; diaphorase-coupled resazurin reduction, fluorescence, NADPH 10 uM; shares compounds with PfGluPho inh;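 active = average inhibition reaching 50% or more with the compound at 20 µM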;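 also: resorufin red fluorescence formed as diaphorase reduces resazurin using NADPH; 0% = DMSO with enzyme and 100% = DMSO without enzyme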
Diaphorase 30uM – inhibits diaphorase or oxidizes, flagging false PfG6PD hits | hit rate 29% among 820 | AID 504863 | Diaphorase/resazurin coupled assay, resorufin fluorescence, 30 uM NADPH | inhibition, % at 20 µM | shares compounds with PfGluPho inh;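 active = inhibition averaging 50% or more, tested at 20 µM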;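 also: 0% = DMSO with enzyme and 100% = DMSO wells lacking diaphorase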
Numbers without * were called inactive; . = not tested or not shown; ! = not active in a repeat. Shown are actives, neighbours in structure and some others; about 1.3% of the full set was active somewhere.

SMILES | Diaph inh CS | PfGluPho inh | Diaphorase act | G6PDH counter | HKDC1 inhibitor | HKDC1 act conf2 | PfGluPho conf | Diaphorase 10uM | Diaphorase 30uM
Cc1nc(COC(=O)c2ccc(CO)cc2)cs1 | 13 | -6 | 0.9 | 8 | -2 | . | . | . | .
Cc1cc(O)c(C=Nc2ccc(Cl)cn2)c(=O)o1 | 10 | 4 | 0.9 | 3 | -8 | . | . | . | .
O=C1OC(c2ccc3ccccc3c2O)(c2ccc3ccccc3c2O)c2ccccc21 | . | 75* | . | . | 36* | 15 | 57* | 15 | 11
Cc1ccc(SC2=C(Sc3ccc(C)cc3)C(=O)c3ccccc3C2=O)cc1 | . | 90* | . | . | 66* | 69 | 62* | 20 | -1
CC(=O)N(Cc1c(C)nn(-c2ccccc2)c1Cl)c1ccc(Cl)cc1 | 8 | -7 | 0.9 | 7 | 2 | . | . | . | .
COCC(=O)OC1CCn2c1nc1c2C(=O)C(C)=C(NC(C)=O)C1=O (stereo not drawn) | . | 123* | . | . | 68* | 79 | 104* | 99* | 89*
O=C1C=C(NCc2ccccc2)c2ccccc2C1=O | -15 | 118* | 1.1 | 53* | 80* | 56 | 29 | . | .
COc1cc(CN2CCCC(C(=O)c3ccc4c5c(cccc35)CC4)C2)cc(OC)c1O (stereo not drawn) | 46 | 74* | 0.5 | 62* | 34 | 26 | 79* | 16 | 0
N#Cc1ccccc1CCN1C(=O)c2ccccc2C1=O | . | -2 | . | . | -4 | . | . | . | .
N#Cc1c([N+](=O)[O-])cc([N+](=O)[O-])cc1S(=O)(=O)Cc1ccccc1 | . | 109* | . | . | 34 | 20 | 100* | 91* | 92*
C/C(=N\NC(=O)c1c(C)nc2ccccn12)c1ccc(O)cc1O | . | -9 | . | . | -45 | -8 | . | . | .
O=C(N/N=C/c1ccco1)c1cccc(N2CCCC2=O)c1 | 14 | -1 | 0.9 | -11 | -11 | . | . | . | .
COc1cc(N=c2ssnc2Cl)cc(OC)c1OC | 20 | 83* | 0.8 | -3 | -100 | -46* | 68* | -26 | -22
CC(=O)Nc1ccc(NC2=C/C(=N/S(=O)(=O)c3cccs3)c3ccccc3C2=O)cc1 | 8 | 87* | 0.9 | 44 | 44* | 52 | 73* | 73* | 76*
COCCCNC1=C(C#N)C(=O)NC2(CCCC2)S1 | . | 3 | . | . | . | . | . | . | .
CN(C)c1ccc2nc3ccc(=[N+](C)C)cc-3sc2c1 | -22 | 112* | 1.2 | 1 | 36* | 25 | 84* | 79* | 78*
C[n+]1c2cc(N)ccc2cc2ccc(N)cc21 | . | 78* | . | . | 44*! | -20 | 19 | . | .
O=C(NCc1ccccc1)c1ccc2nc(-c3ccco3)c(-c3ccco3)nc2c1 | 46 | 44 | 0.5 | 22 | 32 | . | . | . | .
O=C(Nc1ccc(N2CCOCC2)c(Cl)c1)c1ccc(F)cc1 | 13 | 94* | 0.9 | -1 | -5 | . | 27 | . | .
CN1OC[C@@H]2CN(Cc3ccc(Cl)cc3)[C@H](c3cccc(Br)c3)C[C@@H]21 | . | -2 | . | . | 1 | . | . | . | .
O=C(O)c1ccc(Cl)c(S(=O)(=O)Nc2ccccc2C(=O)Nc2ccc(Cl)cc2)c1 | . | -12 | . | . | 8 | . | . | . | .
Cc1cc(NC(=O)c2ccc(Br)o2)ccc1NC(=O)c1ccco1 | . | 28 | . | . | -4 | . | . | . | .
CC(Oc1cc2oc(=O)c3c(c2cc1Cl)CCC3)C(=O)NCCCn1ccnc1 (stereo not drawn) | . | 14 | . | . | -3 | . | . | . | .
CC(=O)OCC1CC(COC(C)=O)C(COC(C)=O)CC1COC(C)=O (stereo not drawn) | . | -3 | . | . | 1 | . | . | . | .
Cc1cc(C)c2nc(NNC(=O)c3ccc(S(=O)(=O)N4CCc5ccccc5C4)cc3)sc2c1 | 7 | -19 | 0.9 | 8 | -24 | . | . | . | .
COC(=O)c1ccc(CCc2cc(O)c(Br)cc2O)cc1 | . | 119* | . | . | 69* | 54 | 19 | . | .
